# Only some compounds are listed: those with a hit (about 4.1% of all), similar ones and a draw of the others.
# RGS4 inh – RGS4 inhibitors, primary screen, cell-based, HEK293 M3R inducible RGS4, calcium flux. B-score at 10 µM. 310,000 tested, 0.45% active. AID 463165, 2010. Regulator of G-protein signaling 4 (Homo sapiens), P49798. Fluo-4 calcium flux; active compounds read high; triggered by carbachol at its EC20;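 active means B-score, a plate-corrected calcium signal, over three deviations above library mean, with baseline fluorescence within five deviations of library mean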;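 further: RGS4 expression induced by doxycycline in cells with stable M3 receptor; B-score is computed from the integrated fluorescence ratio over baseline after carbachol; higher B-score means a larger calcium signal and so more RGS4 inhibition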
# Target sequence (P49798 whole entry, looked up): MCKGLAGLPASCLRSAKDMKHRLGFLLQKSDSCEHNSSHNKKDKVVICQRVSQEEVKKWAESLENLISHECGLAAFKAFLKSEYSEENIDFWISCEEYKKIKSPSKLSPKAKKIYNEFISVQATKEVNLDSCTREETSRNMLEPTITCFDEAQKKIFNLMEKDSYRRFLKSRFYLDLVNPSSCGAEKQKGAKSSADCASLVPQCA
# MrgX1 ag – agonists of human MrgX1 receptor, primary screen, HEK293 cells, Fluo-4 calcium flux; Mas-related G-protein coupled receptor member X1 (Homo sapiens), Q96LB2; Fluo-4 calcium fluorescence, agonist mode; active compounds read high; B-score at 10 µM; 310,000 tested, 0.44% active; AID 588627, 2011;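 active means calcium response B-score plate-corrected fluorescence ratio at least 3 library SD, with starting fluorescence B-score inside 5 SD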
#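 Test system: HEK293 cells stably expressing human MrgX1 receptor; amount: 15,000 cells per well; doses: compound delivered in addition one of three; times: overnight plating before 1 h dye loading; detection: Fluo-4 NW calcium-flux fluorescence, kinetic read; read-out basis: B-scored fluorescence response ratio; controls: positive and negative controls per plate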
# MrgX1 allo act – positive allosteric modulators of MrgX1, primary screen, HEK293 cells, Fluo-4 calcium flux | AID 588675, 2011 | 310,000 tested, 0.63% active | FDSS; active compounds read high | B-score at 10 µM;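 active means plate-corrected calcium response at least 3 library SD above typical, normal starting fluorescence, not activating the receptor alone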;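 further: compound read alongside a low EC10 to EC30 dose of BAM8-22 agonist; peak minus trough fluorescence over baseline measured at the second addition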
# Kir21 block – inhibitors of mouse Kir2.1 inward-rectifier potassium channel; B-score at 10 µM; 310,000 tested, 0.85% active; HEK293-Kir2.1, FluxOR thallium flux fluorescence; active compounds read low; Inward rectifier potassium channel 2 (Mus musculus), P35561;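 active means fluorescence ratio B-score at or below minus 3 SD of library scores, with starting-brightness B-score within 2 SD, cut at about -4.2 in these data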;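 further: channel flux triggered by added potassium and thallium sulfate stimulus; B-score of peak minus minimum fluorescence over baseline after thallium stimulus; more negative B-score means stronger Kir2.1 block with less thallium influx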
# Target sequence (P35561 whole entry, looked up): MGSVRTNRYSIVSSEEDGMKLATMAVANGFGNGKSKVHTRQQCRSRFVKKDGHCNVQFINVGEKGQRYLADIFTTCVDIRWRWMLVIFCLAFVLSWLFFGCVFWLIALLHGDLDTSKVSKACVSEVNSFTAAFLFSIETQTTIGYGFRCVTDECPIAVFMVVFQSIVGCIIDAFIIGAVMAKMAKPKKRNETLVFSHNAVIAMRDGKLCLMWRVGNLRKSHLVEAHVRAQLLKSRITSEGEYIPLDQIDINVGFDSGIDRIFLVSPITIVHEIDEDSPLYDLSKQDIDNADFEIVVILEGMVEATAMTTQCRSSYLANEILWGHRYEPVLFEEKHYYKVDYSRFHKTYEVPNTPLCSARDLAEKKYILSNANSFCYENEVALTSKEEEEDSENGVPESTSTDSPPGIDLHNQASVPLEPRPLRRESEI
# RGS4 act – RGS4 potentiators or activators, primary screen, cell-based, HEK293 M3R inducible RGS4, calcium flux. carbachol calcium flux Fluo4; active compounds read low. 310,000 tested, 0.92% active. AID 463111, 2010. B-score at 10 µM;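 active means B-score of the integrated calcium signal more than 4 SD below the library mean, with starting fluorescence not abnormally high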;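 further: negative B-score means reduced calcium response which marks RGS4 activation or potentiation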
#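 System – HEK293 FlpIn-TREx cells, stable M3R, doxycycline-inducible RGS4 · Reagent – ECmax carbachol challenge · Times – compound preincubation 20 min at room temperature before agonist · Technique – Fluo4 fluorescence kinetic imaging of calcium · Measure – B score of integrated Fluo4 ratio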
# MrgX1 antag – antagonists of human MrgX1 receptor, primary screen, HEK293 cells, Fluo-4 calcium flux; Mas-related G-protein coupled receptor member X1 (Homo sapiens), Q96LB2; BAM8-22 antagonism; active compounds read low; B-score at 10 µM; 310,000 tested, 1.3% active;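 active means calcium-response B-score plate-corrected more than 3 library SD below zero, starting fluorescence within 5 deviations, no agonist response on first addition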;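 further: peak minus trough fluorescence over baseline after final BAM8-22 challenge near maximal dose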
# hERG inh – hERG channel inhibition, counter-screen for Kir2.1 inhibitor project, cell-based, thallium flux; shares compounds with Kir21 block; AID 2236, 2010; inhibition, % at 10 µM; hERG-expressing cells; 320 tested, 20% active;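 further: host cells are CHO cells stably expressing hERG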
# KCNK9 inh – KCNK9 channel inhibition, selectivity assay for Kir2.1 inhibitor project, cell-based; shares compounds with Kir21 block; KCNK9-expressing cells, ion flux inhibition; inhibition, % at 10 µM; 320 tested, 5% active
# Kir21 ephys inh – mouse Kir2.1 channel blockers, Kir2.1 inhibitor project, cell-based, secondary, automated electrophysiology. Kir2.1 cells, automated patch-clamp current inhibition. shares compounds with Kir21 block. AID 463252, 2010. 320 tested, 71% active. inhibition, % at 25 µM
# An asterisk follows results filed as active; i = inactive; ? = inconclusive; / = no result given. Unless noted, how the calls were made is not given here.
SMILES,RGS4 inh,MrgX1 ag,MrgX1 allo act,Kir21 block,RGS4 act,MrgX1 antag,others
O=S(=O)(/N=C(/Nc1cccc2ccccc12)c1ccccc1)c1cccs1,i,i,i,0,i,i,
COc1ccc(NC(=O)CN2CCN(c3ccccc3)CC2)cc1,i,i,i,0.63,i,i,
CCOC(=O)CSc1nc(Cc2ccccc2)nc2ccccc12,i,i,i,-6*,i,i,hERG inh=i;KCNK9 inh=i;Kir21 ephys inh=32%*
COc1ccc(CN(C)CC(O)COC(c2ccc(OC)cc2)c2ccc(OC)cc2)cc1 (stereo unspecified),i,i,i,-8.7*,i,i,hERG inh=75%*;KCNK9 inh=i;Kir21 ephys inh=i
CCOC(=O)C1C(=O)OC(C)(C)C1C(CC)C(=O)c1ccccc1 (stereo unspecified),i,i,i,1.7,i,i,
O=C(CN1CCCCC1)Nc1ccccc1-c1ccccc1,i,i,i,1.5,-10*,i,
COc1ccc(Oc2c(-c3ccc(O)cc3O)n[nH]c2C)cc1,i,i,i,-5.7*,i,i,hERG inh=i;KCNK9 inh=i;Kir21 ephys inh=0.2%*
CCN(c1cccc(C)c1)S(=O)(=O)c1ccc2c(c1)NC(=O)CS2,i,i,i,-5.9*,i,i,hERG inh=i;KCNK9 inh=i;Kir21 ephys inh=i
CCN(CC)c1ccc(/C=C/c2cccc[n+]2C)c(OC)c1,i,i,i,-13,i,i,
CN(C)S(=O)(=O)c1cc([N+](=O)[O-])ccc1N1CCCCCC1,i,i,i,-4.6*,i,i,
Cc1ccc(CNCC(O)(c2ccccc2)c2ccccc2)cc1,i,i,i,-9.2*,i,i,hERG inh=i;KCNK9 inh=i;Kir21 ephys inh=i
COc1ccc(NC(=O)COc2ccccc2C(=O)NCC(c2ccccc2)N(C)C)cc1Cl (stereo unspecified),i,i,i,-0.03,-9.4*,i,
O=S(=O)(c1ccccc1)N1CCCc2ccccc21,i,i,i,-6.5*,i,i,hERG inh=i;KCNK9 inh=i;Kir21 ephys inh=22%*
CC(=O)c1sc(NC(=O)c2ccc(Cn3cc(Br)cn3)o2)nc1C,i,i,6.5*,1.1,i,i,
CCOC(=O)Nc1ccc2c(c1)N(C(=O)CCN(C)C)c1ccccc1S2,i,i,i,-1.3,-7*,i,
CCn1c(CCc2ccccc2)n[nH]c1=S,i,i,i,-1.4,i,i,
COc1ccc(CCN2C(=NC(=O)CCC(=O)O)SC3CS(=O)(=O)CC32)cc1OC (stereo unspecified),i,i,i,-0.46,i,-5.2*,
CC(C)(C)c1cc(Cl)ccc1OCCOCCN1CCCC1,i,i,i,-9.6*,i,i,hERG inh=58%*;KCNK9 inh=i;Kir21 ephys inh=9.2%*
Fc1ccc(N2CCN(Cc3c[nH]c4ccccc34)CC2)cc1,i,i,i,-7.9*,i,i,hERG inh=56%*;KCNK9 inh=i;Kir21 ephys inh=40%*
CCn1cnc2cc(NCc3cccc(OC)c3O)ccc21,i,i,i,1.8,i,i,
O=C(O)COc1ccccc1/C=N/NC(=O)CSc1nc2ccccc2n1Cc1ccccc1Cl,i,i,i,2.8,i,i,hERG inh=i;KCNK9 inh=i;Kir21 ephys inh=i
Cc1ccc([N+](=O)[O-])cc1NC(=O)CN(C(=O)c1ccc(Cl)cc1)C1CCCCC1,i,i,i,1.8,i,i,
CCn1c2ccccc2c2cc(/C=N/NC(=O)c3ccncc3)ccc21,i,i,i,0.08,i,i,
COc1ccc(-n2ncc3c2CC(C)(C)CC3NC(=O)CSc2ccccn2)cc1 (stereo unspecified),i,i,i,-0.21,i,i,
COc1cc(C(=S)N2CCN(C(c3ccccc3)c3ccccc3)CC2)cc(OC)c1O,i,i,i,0.19,i,i,
SMILES,RGS4 inh,MrgX1 ag,MrgX1 allo act,Kir21 block,RGS4 act,MrgX1 antag,others
O=C(O)c1ccc(Cl)c(S(=O)(=O)N2CCCC2)c1,i,i,i,-0.82,i,i,
CSc1ccc(CN2CCC(Cc3ccccc3)CC2)cc1,i,i,i,-16*,i,i,hERG inh=67%*;KCNK9 inh=i;Kir21 ephys inh=33%*
CC1C/C(=C/c2ccco2)C(=O)/C(=C/c2ccco2)C1 (stereo unspecified),6.6*,i,i,-0.75,i,i,
Cc1ccc(S(=O)(=O)c2cn(Cc3ccc(F)cc3)c3cc4c(cc3c2=O)OCO4)cc1,i,i,i,-1.6,i,-4.6*,
C=CCc1ccc(OCC(O)CN2CCc3ccccc3C2)c(OC)c1 (stereo unspecified),i,i,i,-5.8*,i,i,hERG inh=56%*;KCNK9 inh=i;Kir21 ephys inh=25%*
Cc1cc(NC(=O)CSCC(=O)OC(C)C(=O)c2cc(C)c(C)cc2C)no1 (stereo unspecified),i,i,i,-6.3*,i,i,hERG inh=i;KCNK9 inh=i;Kir21 ephys inh=18%*
Cc1cc(C(=O)Nc2cc(C)on2)on1,i,i,i,-0.18,i,i,
CC(C)(C)c1cc(CCC(=O)NNC(=S)NC(=O)c2ccccc2)cc(C(C)(C)C)c1O,i,50*,i,0.07,i,i,
Cc1cc(Cl)n2nc(C)c(-c3ccc(Cl)cc3)c2n1,i,i,i,-2.6,i,i,
Cc1noc(C)c1COC(=O)CCN1c2ccccc2Sc2ccccc21,i,i,i,-7.3*,i,i,hERG inh=i;KCNK9 inh=i;Kir21 ephys inh=10%*
COc1ccc(CCNC(=O)C(C)SCc2ccccc2)cc1 (stereo unspecified),i,i,i,-7.5*,i,i,hERG inh=i;KCNK9 inh=i;Kir21 ephys inh=56%*
CCCCCCCCC(=O)N/N=C/c1ccccn1,i,i,i,0.6,i,i,
COC(=O)c1cccc(NC(=O)CCNC(=O)c2ccc([N+](=O)[O-])cc2)c1,i,i,i,1.5,i,-7.8*,
Cc1ccc2nsnc2c1NC(=O)CCc1ccccc1,i,i,i,-0.21,i,i,
O=C(NCCc1ccc(Cl)cc1)Nc1ccc(F)cc1,i,i,i,-0.22,i,i,
O=C(CN1CCN(Cc2ccc(Cl)cc2)CC1)N1CCc2ccccc21,i,i,i,-9.5*,i,i,hERG inh=i;KCNK9 inh=i;Kir21 ephys inh=16%*
CCOC(=O)CN(C(=O)c1ccccc1)c1ccccc1C,i,i,i,0.13,i,i,
